Experimental data from different studies.
Protocols differ between the studies behind these lines.
Target: Histamine H1 receptor (HRH1, Homo sapiens, UniProt P35367)

`CN1CCC(=C(c2ccccc2)c2ccccc2)CC1` gave a Ki of 3.16 nM (cell-free assay; radioligand).
The Ki of `CN(C)c1ccc(/C=C2\CCc3ccc(OCCCN4CCCCC4)cc3C2=O)cc1` is reported as 2140 nM (ligand displacement; radioligand; cell membranes).
`CCCCCCCNCCCc1ccc([N+](=O)[O-])cc1` gave a Ki of 9200 nM (ligand displacement; radioligand).
With `O=C1NC(c2ccccc2)(c2ccccc2)C(=O)N1CCCN1CCCCC1` the Ki was 6310 nM (ligand displacement; radioligand; cell membranes).
For `O=C1CCCc2ccc(OCCCN3CCCCC3)cc21`, the Ki was 3720 nM (ligand displacement; radioligand; cell membranes).
The Ki of `CN1CCN(C2c3ccccc3CCc3ccccc32)CC1` is reported as 2 nM (cell-free assay; radioligand).
For `CNc1nc2cc(OCCCCN3CCC(c4cccc(Cl)c4Cl)CC3)ccc2s1`, the Ki was 28 nM (ligand displacement; radioligand).
`CN1CCC(=C2c3ccccc3CCc3cccnc32)CC1` has a Ki of 0.0631 nM (cell-free assay).
For `CN(C)c1ccc(/C=C2\CCc3ccc(OCc4ccc(OCCCN5CCCCC5)cc4)cc3C2=O)cc1`, the Ki was 4230 nM (ligand displacement; radioligand; cell membranes).
The Ki of `CN1CCC(C2c3ccccc3CCc3ccccc32)CC1` is reported as 0.631 nM (cell-free assay; radioligand).
`CCc1nc2cc(OCCCCN3CCC(c4cccc(Cl)c4Cl)CC3)ccc2s1` gave a Ki of 690 nM (ligand displacement; radioligand).
`O=C1CCCc2cc(OCCCN3CCCCC3)ccc21` gave a Ki of 3470 nM (ligand displacement; radioligand; cell membranes).
With `CCCNc1nc2ccccc2n1Cc1ccc(Cl)cc1` the Ki was 6.2 nM (cell-free assay; radioligand).
